ChEMBL document CHEMBL1156575, “Toward an optimal blood-brain barrier shuttle by synthesis and evaluation of peptide libraries” (J Med Chem, 2008)
Where a SMILES comes first, the peptide text is derived from it. [ ]: non-standard residue; d: D form. Tpi = O=C(O)[C@@H]1Cc2c([nH]c3ccccc23)CN1; NMeW = CN[C@@H](Cc1c[nH]c2ccccc12)C(=O)O; 2Nal = N[C@@H](Cc1ccc2ccccc2c1)C(=O)O; Dopa = N[C@@H](Cc1ccc(O)c(O)c1)C(=O)O; NMehPhe = CN[C@@H](CCc1ccccc1)C(=O)O; NMeF = CN[C@@H](Cc1ccccc1)C(=O)O; NMePhg = CN[C@H](C(=O)O)c1ccccc1; 3Pal = N[C@@H](Cc1cccnc1)C(=O)O; Tic = O=C(O)[C@@H]1Cc2ccccc2CN1; Phg = N[C@H](C(=O)O)c1ccccc1

Experiments:
[1] = Membrane permeability by PAMPA
[2] = Membrane permeability assessed as passive transport after 4 hrs by PAMPA
[3] = test system: HeLa; test: Cytotoxicity against human HeLa cells at 25 to 100 uM after 24 hrs by MTT assay; type: functional, cell-based
Procedure, shortened: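 HeLa cells seeded at 7000 cells/well and grown 24 h, then given peptide in medium (solutions centrifuged first, as not fully soluble) at 25, 50 and 100 µM for 24 h at 37 °C. MTT added at 22 h (0.5 mg/mL final) for 2 h. Formazan dissolved in 2-propanol, A570 read after 45 min. Viability is % of untreated cells; mean ± SD.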

[4] = Stability in human serum after 12 hrs
[5] = Membrane permeability assessed as passive transport after 4 hrs by PAMPA in presence of 20% 1-propanol; type: ADME
Procedure, shortened: (§1)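 PAMPA-BBB model, 200 µM compound in pION buffer pH 7.4 with 20% 1-propanol in the donor well. Filter coated with phospholipid mix (20 mg/mL in dodecane); acceptor holds buffer plus 1-propanol. Incubated 4 h at room temperature, saturated humidity, orbital shaking 100 rpm. Donor and acceptor quantified by RP-HPLC. % transport at 4 h and Pe (eq 1) calculated; mean ± SD.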

[6] = Membrane permeability by PAMPA in presence of 20% 1-propanol; type: ADME; settings: read-out: permeability; procedure, shortened: as §1

SMILES | permeability [2] [%] | Papp ([1]; permeability) [×10⁻⁶ cm/s] | also measured
CN(C(=O)[C@H](Cc1ccc2ccccc2c1)NC(=O)[C@@H](N)Cc1ccc(O)c(O)c1)[C@@H](Cc1ccccc1)C(=O)N(C)[C@@H](Cc1ccccc1)C(=O)N(C)[C@@H](Cc1ccccc1)C(N)=O (H-[Dopa][2Nal][NMeF][NMeF][NMeF]-NH2) | 0.7 | – | Papp [1]: 0.3 ×10⁻⁶ cm/s
CC(=O)N(C)[C@@H](Cc1ccccc1)C(=O)N(C)[C@@H](Cc1ccccc1)C(=O)N(C)[C@@H](Cc1ccccc1)C(=O)N(C)[C@@H](Cc1ccccc1)C(N)=O (stereo in doubt; form 2) | – | – | Activity [3]: Not toxic; remaining at 12 h [4]: 91%
CC(=O)N(C)[C@@H](Cc1c[nH]c2ccccc12)C(=O)N(C)[C@@H](Cc1ccccc1)C(=O)N(C)[C@@H](Cc1ccccc1)C(=O)N(C)[C@@H](Cc1ccccc1)C(N)=O (Ac-[NMeW][NMeF][NMeF][NMeF]-NH2) | 2.9 | 1.4 | –
CC(=O)N(C)[C@@H](CCc1ccccc1)C(=O)N(C)[C@@H](Cc1ccccc1)C(=O)N(C)[C@@H](Cc1ccccc1)C(=O)N(C)[C@@H](Cc1ccccc1)C(N)=O (Ac-[NMehPhe][NMeF][NMeF][NMeF]-NH2) | 3.7 | 1.8 | –
CC(=O)N[C@@H](Cc1cccnc1)C(=O)N(C)[C@@H](Cc1ccccc1)C(=O)N(C)[C@@H](Cc1ccccc1)C(=O)N(C)[C@@H](Cc1ccccc1)C(N)=O (Ac-[3Pal][NMeF][NMeF][NMeF]-NH2) | 2.5 | 1.2 | –
NC(=O)N1c2ccccc2C=Cc2ccccc21 [CARBAMAZEPINE] | 16.8 | 8 | permeability [5]: 20.6%; Papp [6]: 12.8 ×10⁻⁶ cm/s
CC(=O)N(C)[C@@H](Cc1ccccc1)C(=O)N(C)[C@@H](Cc1ccccc1)C(=O)N(C)[C@@H](Cc1ccccc1)C(=O)N(C)[C@@H](Cc1ccccc1)C(=O)O (Ac-[NMeF][NMeF][NMeF][NMeF]-OH) | 1.9 | 0.9 | –
CC(=O)N[C@@H](Cc1c[nH]c2ccccc12)C(=O)N(C)[C@@H](Cc1ccccc1)C(=O)N(C)[C@@H](Cc1ccccc1)C(=O)N(C)[C@@H](Cc1ccccc1)C(N)=O (Ac-W[NMeF][NMeF][NMeF]-NH2) | 3.9 | 1.8 | –
NCCc1ccc(O)c(O)c1 [DOPAMINE] | 0 | – | permeability [5]: 0%
CC(=O)N[C@@H](Cc1ccc2ccccc2c1)C(=O)N(C)[C@@H](Cc1ccccc1)C(=O)N(C)[C@@H](Cc1ccccc1)C(=O)N(C)[C@@H](Cc1ccccc1)C(N)=O (Ac-[2Nal][NMeF][NMeF][NMeF]-NH2) | – | – | Activity [3]: Not toxic
Cn1c(=O)c2c(ncn2C)n(C)c1=O [CAFFEINE] | 3.6 | 1.8 | permeability [5]: 3.6%; Papp [6]: 1.8 ×10⁻⁶ cm/s
N[C@@H](Cc1ccc(O)c(O)c1)C(=O)O [LEVODOPA] | 0 | – | permeability [5]: 0%
CC(C)NCC(O)COc1cccc2ccccc12 (centres undefined) [PROPRANOLOL] | 13.5 | 6.9 | permeability [5]: 14.9%; Papp [6]: 8.4 ×10⁻⁶ cm/s
CN(C(=O)[C@@H](N)Cc1ccc(O)c(O)c1)[C@@H](Cc1ccccc1)C(=O)N(C)[C@@H](Cc1ccccc1)C(=O)N(C)[C@@H](Cc1ccccc1)C(=O)N(C)[C@@H](Cc1ccccc1)C(N)=O (H-[Dopa][NMeF][NMeF][NMeF][NMeF]-NH2) | 2.4 | – | Papp [1]: 1.1 ×10⁻⁶ cm/s

Second part, led by results:

permeability [2] [%] | Papp ([1]; permeability) [×10⁻⁶ cm/s] | SMILES | also measured
3.2 | 1.5 | CC(=O)N1Cc2[nH]c3ccccc3c2C[C@H]1C(=O)N(C)[C@@H](Cc1ccccc1)C(=O)N(C)[C@@H](Cc1ccccc1)C(=O)N(C)[C@@H](Cc1ccccc1)C(N)=O (Ac-[Tpi][NMeF][NMeF][NMeF]-NH2) | –
0 | – | CC(=O)N[C@H](C(=O)N(C)[C@@H](Cc1ccccc1)C(=O)N(C)[C@@H](Cc1ccccc1)C(=O)N(C)[C@@H](Cc1ccccc1)C(N)=O)c1ccccc1 (Ac-[Phg][NMeF][NMeF][NMeF]-NH2) | –
4.6 | 2.2 | CN(C(=O)[C@@H]1Cc2ccccc2CN1)[C@@H](Cc1ccccc1)C(=O)N(C)[C@@H](Cc1ccccc1)C(=O)N(C)[C@@H](Cc1ccccc1)C(N)=O (H-[Tic][NMeF][NMeF][NMeF]-NH2) | –
1.5 | 0.7 | CC(=O)N(C)[C@H](C(=O)N(C)[C@@H](Cc1ccccc1)C(=O)N(C)[C@@H](Cc1ccccc1)C(=O)N(C)[C@@H](Cc1ccccc1)C(N)=O)c1ccccc1 (Ac-[NMePhg][NMeF][NMeF][NMeF]-NH2) | –
4.3 | 2 | CC(=O)N1Cc2ccccc2C[C@H]1C(=O)N(C)[C@@H](Cc1ccccc1)C(=O)N(C)[C@@H](Cc1ccccc1)C(=O)N(C)[C@@H](Cc1ccccc1)C(N)=O (Ac-[Tic][NMeF][NMeF][NMeF]-NH2) | –
1.3 | 0.6 | CN(C(=O)[C@@H]1Cc2c([nH]c3ccccc23)CN1)[C@@H](Cc1ccccc1)C(=O)N(C)[C@@H](Cc1ccccc1)C(=O)N(C)[C@@H](Cc1ccccc1)C(N)=O (H-[Tpi][NMeF][NMeF][NMeF]-NH2) | –
